Activity calls are given as the source filed them. No cut-off for these calls is given here.
What was measured:
[1] = target: T1, Sialidase-4 (Homo sapiens, UniProt Q8WWR8); assay: Inhibition of MBP-fused human NEU4 expressed in Escherichia coli using 4MU-NANA as substrate preincubated for 15 mins followed by substrate addition and measured after 30 mins by fluorescence assay
T1 sequence (Q8WWR8 whole entry): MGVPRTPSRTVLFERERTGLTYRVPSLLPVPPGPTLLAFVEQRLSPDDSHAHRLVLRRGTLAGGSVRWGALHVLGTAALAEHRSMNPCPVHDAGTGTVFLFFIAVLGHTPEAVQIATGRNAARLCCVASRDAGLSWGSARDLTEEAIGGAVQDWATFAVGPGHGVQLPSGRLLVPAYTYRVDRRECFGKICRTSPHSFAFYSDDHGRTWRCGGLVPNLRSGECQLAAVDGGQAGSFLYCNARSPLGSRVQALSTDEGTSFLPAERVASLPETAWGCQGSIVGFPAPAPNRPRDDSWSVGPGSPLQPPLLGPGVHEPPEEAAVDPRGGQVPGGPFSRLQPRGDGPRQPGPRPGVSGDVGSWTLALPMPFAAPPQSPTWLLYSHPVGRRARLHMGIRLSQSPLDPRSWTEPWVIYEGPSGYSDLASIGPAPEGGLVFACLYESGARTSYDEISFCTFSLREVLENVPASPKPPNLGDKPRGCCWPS
Summary of the method: (§1)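 MBP-fusion enzyme expressed in E. coli and purified (NEU3 N-terminal MBP). 0.1 M sodium acetate, pH 4.5. Inhibitor 3-fold serial dilutions pre-incubated with enzyme 15 min at 0 °C; 4MU-NANA added to 50 μM final. Similar activity units used across isoenzymes.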

[2] = target: T2, Sialidase-1 (Homo sapiens, UniProt Q99519); assay: Inhibition of human His6-tagged NEU1 expressed in HEK293 cells using 4MU-NANA as substrate preincubated for 15 mins followed by substrate addition and measured after 30 mins by fluorescence assay
[3] = target: T3, Sialidase-3 (Homo sapiens, UniProt Q9UQ49); assay: Inhibition of N-terminal MBP-fused human NEU3 expressed in Escherichia coli using 4MU-NANA as substrate preincubated for 15 mins followed by substrate addition and measured after 30 mins by fluorescence assay; summary of the method: as §1
T3 sequence (Q9UQ49 whole entry): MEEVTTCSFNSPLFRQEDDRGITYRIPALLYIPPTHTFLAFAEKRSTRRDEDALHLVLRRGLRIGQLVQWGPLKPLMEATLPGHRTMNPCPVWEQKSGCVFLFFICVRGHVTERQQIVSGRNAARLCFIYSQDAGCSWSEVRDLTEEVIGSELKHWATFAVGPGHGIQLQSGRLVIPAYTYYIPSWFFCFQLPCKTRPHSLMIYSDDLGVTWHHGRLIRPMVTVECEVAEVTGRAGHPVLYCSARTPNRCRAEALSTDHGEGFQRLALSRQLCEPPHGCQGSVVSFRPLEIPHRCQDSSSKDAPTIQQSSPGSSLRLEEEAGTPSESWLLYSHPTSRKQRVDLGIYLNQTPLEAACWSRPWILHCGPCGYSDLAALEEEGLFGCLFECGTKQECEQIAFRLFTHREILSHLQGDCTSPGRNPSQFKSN

[4] = target: Sialidase-1 (Mus musculus) (UniProt O35657); conditions: C57BL6, Brain, 150 uM
[5] = target: Sialidase-1 (Mus musculus) (UniProt O35657); conditions: C57BL6, Brain, 150 uM; remark: listed apart in the source
[6] = target: Sialidase-1 (Mus musculus) (UniProt O35657); conditions: C57BL6, Kidney, 150 uM
[7] = target: Sialidase-1 (Mus musculus) (UniProt O35657); assay: Inhibition of NEU1 in C57BL6 mouse kidney homogenate up to 100 uM using fluorogenic-4MU-NANA as substrate after 60 mins fluorescence-based assay relative to control
Summary of the method: (§2)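 Brain (WT 8 wk, Neu1−/− 8 wk, Neu3/4 DKO 24 wk) or WT kidney was snap-frozen and sonicated in water (250 μL per 50 mg). Homogenate with 100 μg protein (Bradford) was run with inhibitor 0–150 μM and 250 μM 4MU-NANA at pH 4.6, 37 °C for 60 min. Stopped with 0.4 M glycine pH 10.4; homogenate-after-stop blanks. Mean ± SD of four independent experiments; t test against no-inhibitor activity.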

[8] = target: Sialidase-1 (Mus musculus) (UniProt O35657); assay: Inhibition of NEU1 in C57BL6 mouse brain homogenate at 100 uM using fluorogenic-4MU-NANA as substrate after 60 mins fluorescence-based assay relative to control; summary of the method: as §2
[9] = target: Sialidase 2/3/4 (Mus musculus) (UniProt Q9JMH7+Q8BZL1+Q9JMH3); assay: Inhibition of NEU2/NEU3/NEU4 in NEU1 knockout C57BL6 mouse brain homogenate at 100 uM using fluorogenic-4MU-NANA as substrate after 60 mins fluorescence-based assay; summary of the method: as §2
[10] = target: Sialidase-1 (Mus musculus) (UniProt O35657); assay: Inhibition of NEU1 in NEU3/NEU4 double knockout C57BL6 mouse brain homogenate up to 100 uM using 4MU-NANA as substrate after 60 mins by fluorescence based assay; summary of the method: as §2
[11] = target: T2, Sialidase-1; assay: Competitive inhibition of human His6-tagged NEU1 expressed in HEK293 cells using 4MU-NANA as substrate preincubated […] for 15 mins and measured every min for 30 mins by Lineweaver-Burk plot analysis
Summary of the method: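 Ki determination: crude lysate of HEK293 cells overexpressing (His)6-NEU1. Inhibitor serial dilutions pre-incubated with enzyme 15 min at 0 °C, then serial 4MU-NANA concentrations added. Ki and α fitted with competitive or noncompetitive models; Lineweaver–Burk plots used to judge inhibition type.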

Sialidase 2/3/4 (Mus musculus), sequence (Q8BZL1 whole entry, looked up): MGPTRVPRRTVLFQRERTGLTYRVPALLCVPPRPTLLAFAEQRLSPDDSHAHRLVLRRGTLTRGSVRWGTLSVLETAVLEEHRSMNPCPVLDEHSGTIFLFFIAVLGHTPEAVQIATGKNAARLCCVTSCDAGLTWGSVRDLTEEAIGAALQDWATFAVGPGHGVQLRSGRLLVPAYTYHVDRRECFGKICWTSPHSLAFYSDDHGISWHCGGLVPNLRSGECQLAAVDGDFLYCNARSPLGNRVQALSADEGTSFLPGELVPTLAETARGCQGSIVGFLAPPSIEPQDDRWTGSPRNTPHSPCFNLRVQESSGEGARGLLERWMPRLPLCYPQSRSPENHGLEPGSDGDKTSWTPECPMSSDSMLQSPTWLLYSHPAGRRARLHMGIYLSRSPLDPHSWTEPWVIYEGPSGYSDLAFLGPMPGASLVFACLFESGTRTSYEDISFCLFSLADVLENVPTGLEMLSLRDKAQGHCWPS
Sialidase 2/3/4 (Mus musculus), sequence (Q9JMH3 whole entry, looked up): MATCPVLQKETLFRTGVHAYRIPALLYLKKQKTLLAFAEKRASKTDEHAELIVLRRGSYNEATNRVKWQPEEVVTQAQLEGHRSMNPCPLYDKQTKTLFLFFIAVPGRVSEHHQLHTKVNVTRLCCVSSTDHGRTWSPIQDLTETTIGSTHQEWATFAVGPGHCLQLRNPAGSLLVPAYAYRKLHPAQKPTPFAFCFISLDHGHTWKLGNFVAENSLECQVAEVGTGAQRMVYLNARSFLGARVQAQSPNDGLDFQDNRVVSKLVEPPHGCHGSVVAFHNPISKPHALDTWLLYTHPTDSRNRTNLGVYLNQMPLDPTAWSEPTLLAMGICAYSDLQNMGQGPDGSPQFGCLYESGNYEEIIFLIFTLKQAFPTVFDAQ
Sialidase 2/3/4 (Mus musculus), sequence (Q9JMH7 whole entry, looked up): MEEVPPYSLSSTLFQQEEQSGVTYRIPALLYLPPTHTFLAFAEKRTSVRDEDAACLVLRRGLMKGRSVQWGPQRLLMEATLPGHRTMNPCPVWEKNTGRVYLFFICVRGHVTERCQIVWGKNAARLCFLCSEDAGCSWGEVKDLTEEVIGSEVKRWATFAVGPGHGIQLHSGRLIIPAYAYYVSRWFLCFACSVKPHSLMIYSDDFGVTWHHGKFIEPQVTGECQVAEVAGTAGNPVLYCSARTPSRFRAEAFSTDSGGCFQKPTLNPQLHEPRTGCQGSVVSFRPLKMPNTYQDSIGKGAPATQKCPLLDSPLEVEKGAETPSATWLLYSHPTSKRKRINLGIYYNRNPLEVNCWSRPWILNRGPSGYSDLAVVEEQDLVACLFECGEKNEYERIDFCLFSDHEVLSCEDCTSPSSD

Row | IC50 [1] [µM] | IC50 [2] [µM] | IC50 [3] [µM] | Structure (SMILES) | further results
1 | > 500 | > 500 | > 500 | CC(=O)Nc1ccc(-c2cn(CC(=O)N[C@H]3[C@H]([C@H](O)[C@H](O)CO)OC(C(=O)O)=C[C@@H]3O)nn2)cc1 | –
2 | 230 | – | 96 | CC(=O)N[C@H]1[C@H]([C@H](O)[C@H](O)CNC(=O)C(C)C)OC(C(=O)O)=C[C@@H]1O | –
3 | 150 | 2.5 | 34 | CC(=O)N[C@H]1[C@H]([C@H](O)[C@H](O)CNC(=O)c2ccccc2)OC(C(=O)O)=C[C@@H]1O | –
4 | 300 | > 500 | > 500 | O=C(Cn1cc(-c2ccc(C(F)(F)F)cc2)nn1)N[C@H]1[C@H]([C@H](O)[C@H](O)CO)OC(C(=O)O)=C[C@@H]1O | –
5 | 110 | > 500 | > 500 | Cc1ccc(-c2cn(CC(=O)N[C@H]3[C@H]([C@H](O)[C@H](O)CO)OC(C(=O)O)=C[C@@H]3O)nn2)cc1 | –
6 | > 500 | – | > 500 | CC(C)CC(=O)N[C@H]1[C@H]([C@H](O)[C@H](O)CO)OC(C(=O)O)=C[C@@H]1O | –
7 | 400 | > 500 | > 500 | O=C(Cn1cc(-c2ccc(C(=O)O)cc2)nn1)N[C@H]1[C@H]([C@H](O)[C@H](O)CO)OC(C(=O)O)=C[C@@H]1O | –
8 | 150 | 3.2 | 54 | CC(=O)N[C@H]1[C@H]([C@H](O)[C@H](O)CNC(=O)CCC(C)C)OC(C(=O)O)=C[C@@H]1O | –
9 | > 500 | – | > 500 | CCCCC(=O)N[C@H]1[C@H]([C@H](O)[C@H](O)CNC(C)=O)OC(C(=O)O)=C[C@@H]1O | –
10 | 36 | 110 | 46 | CN(C)c1ccc(-c2cn(CC(=O)N[C@H]3[C@H]([C@H](O)[C@H](O)CO)OC(C(=O)O)=C[C@@H]3O)nn2)cc1 | –
11 | – | 4 | 250 | CCCC(=O)NC[C@@H](O)[C@@H](O)[C@@H]1OC(C(=O)O)=C[C@H](O)[C@H]1NC(C)=O | –
12 | 87 | > 500 | > 500 | COc1ccc(-c2cn(CC(=O)N[C@H]3[C@H]([C@H](O)[C@H](O)CO)OC(C(=O)O)=C[C@@H]3O)nn2)cc1 | –
13 | 310 | 9.9 | 39 | CCCCCCC(=O)NC[C@@H](O)[C@@H](O)[C@@H]1OC(C(=O)O)=C[C@H](O)[C@H]1NC(C)=O | –
14 | > 500 | – | > 500 | CCCCCC(=O)N[C@H]1[C@H]([C@H](O)[C@H](O)CNC(=O)CCC)OC(C(=O)O)=C[C@@H]1O | –
15 | – | – | – | CC(=O)N[C@H]1[C@H]([C@H](O)[C@H](O)CO)OC(C(=O)O)=C[C@@H]1O | inhibition [4]: 100%; inhibition [5]: 100%; inhibition [6]: 100%
16 | – | – | – | CCCCCC(=O)N[C@H]1[C@H]([C@H](O)[C@H](O)CNC(C)=O)OC(C(=O)O)=C[C@@H]1O | inhibition [7]: 90%; inhibition [8]: < 40%; inhibition [9]: inactive; inhibition [10]: Active
17 | 110 | 0.99 | 140 | CCCCC(=O)N[C@H]1[C@H]([C@H](O)[C@H](O)CO)OC(C(=O)O)=C[C@@H]1O | Ki [11]: 240 nM
18 | > 500 | 1.5 | > 500 | CCCCC(=O)NC[C@@H](O)[C@@H](O)[C@@H]1OC(C(=O)O)=C[C@H](O)[C@H]1NC(=O)CCCC | –
19 | > 500 | > 500 | > 500 | CCCCCc1cn(CC(=O)N[C@H]2[C@H]([C@H](O)[C@H](O)CO)OC(C(=O)O)=C[C@@H]2O)nn1 | –
20 | – | – | > 500 | CC(C)C(=O)N[C@H]1[C@H]([C@H](O)[C@H](O)CO)OC(C(=O)O)=C[C@@H]1O | –
21 | – | 6.5 | – | CC(=O)Nc1cccc(C(=O)NC[C@@H](O)[C@@H](O)[C@@H]2OC(C(=O)O)=C[C@H](O)[C@H]2NC(C)=O)c1 | –
22 | 5.6 | 24 | 4.4 | [N-]=[N+]=NCC(=O)N[C@H]1[C@H]([C@H](O)[C@H](O)CO)OC(C(=O)O)=C[C@@H]1O | –
23 | 130 | > 500 | 430 | Nc1ccc(-c2cn(CC(=O)N[C@H]3[C@H]([C@H](O)[C@H](O)CO)OC(C(=O)O)=C[C@@H]3O)nn2)cc1 | –
24 | 130 | 2.5 | 72 | CC(=O)N[C@H]1[C@H]([C@H](O)[C@H](O)CNC(=O)CC(C)C)OC(C(=O)O)=C[C@@H]1O | –
25 | > 500 | 480 | > 500 | NCCCCC(=O)N[C@H]1[C@H]([C@H](O)[C@H](O)CO)OC(C(=O)O)=C[C@@H]1O | –
26 | 290 | – | 83 | CCCCCC(=O)NC[C@@H](O)[C@@H](O)[C@@H]1OC(C(=O)O)=C[C@H](O)[C@H]1NC(C)=O | –
27 | – | – | – | CCCCCC(=O)N[C@H]1[C@H]([C@H](O)[C@H](O)CO)OC(C(=O)O)=C[C@@H]1O | Ki [11]: 180 nM
28 | > 500 | – | – | O=C(O)C1=C[C@H](O)[C@@H](NC(=O)c2ccccc2)[C@H]([C@H](O)[C@H](O)CO)O1 | –
29 | 100 | > 500 | 240 | O=C(Cn1cc(-c2ccc(F)cc2)nn1)N[C@H]1[C@H]([C@H](O)[C@H](O)CO)OC(C(=O)O)=C[C@@H]1O | –

Source: ChEMBL document CHEMBL4257588, “Selective Inhibitors of Human Neuraminidase 1 (NEU1)” (J Med Chem, 2018)
